The source of these data is ChEMBL document CHEMBL3414523, “FimH antagonists: bioisosteres to improve the in vitro and in vivo PK/PD profile” (J Med Chem, 2015).

The structures appear in SMILES notation. ≈ marks a conversion by molar mass, not a printed value.

Series [1] in a line: physchem. The conditions noted are these: octanol/water, pH 7.4.
The nature of series [2]: Displacement of fluorescently labeled 3'-chloro-N-(2-(3-(3',6'-dihydroxy-3-oxo-3H-spiro[isobenzofuran-1,9'-xanthene]-5-yl)thioureido)ethyl)-4'-((2R,3S,4S,5S,6R)-3,4,5-trihydroxy-6-(hydroxymethyl)tetrahydro-2H-pyran-2-yloxy)biphenyl-4-carboxamide from Escherichia coli recombinant 6-His-tagged FimH CRD expressed in Escherichia coli HM125 after 24 hrs by fluorescence polarization assay. In short, it runs like this: (§1)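 Competitive fluorescence polarization with His6-tagged FimH CRD (thrombin cleavage site) and fixed fluorescent reporter ligand, 24 h incubation to reach equilibrium; polarized excitation 485 nm, emission 528 nm on a plate reader. IC50 from four-parameter nonlinear least-squares fit, converted to KD by a modified Cheng–Prusoff equation accounting for ligand depletion.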

Series [3] can be described thus: Apparent permeability across apical to basolateral side in human Caco2 cells by LC/MS analysis. The conditions noted are these: Caco-2.
A short description of series [4]: physchem. To be noted: buffer, pH 7.4.
Series [5] is described as follows: Apparent permeability across basolateral to apical side in human Caco2 cells by LC/MS analysis. To be noted: Caco-2.
Series [6] can be described thus: Displacement of n-heptyl 2-deoxy-alpha-D-mannopyranoside from Escherichia coli recombinant 6-His-tagged FimH CRD expressed in Escherichia coli HM125 after 20 mins by isothermal titration calorimetry.
Series [7] can be described thus: Initial plasma concentration in C3H/HeN mouse at 0.625 mg/kg, iv. Type of series: ADME, organism-based. Also on record: dose 0.625 mg/kg, route intravenous.
Series [8] relates to Mus musculus. In words: Volume of distribution in C3H/HeN mouse at 0.625 mg/kg, iv. The conditions noted are these: in vivo. Further details: dose 0.625 mg/kg, route intravenous. Type of series: ADME, organism-based.
Series [9] can be described thus: Plasma protein binding in human by equilibrium dialysis method. Type of series: ADME, cell-free. To be noted: read-out: PPB (converted).
A short description of series [10]: Half life in rat liver microsomes at 2 uM after 10 mins by LC/MS/MS analysis.
Series [11] can be described thus: Total clearance in C3H/HeN mouse at 0.625 mg/kg, iv. It is filed as ADME, organism-based. Further details: dose 0.625 mg/kg, route intravenous. To be noted: in vivo.
In series [12] the test system is Escherichia coli. Put plainly: Antimicrobial activity against Escherichia coli UTI89 infected in C3H/HeN mouse urinary tract infection model assessed as bacterial load reduction in kidney at 1.25 mg/kg, po administered 40 mins prior to infection measured after 3 hrs (reference value: 6 log10 CFU). It is filed as functional.
Series [13] concerns Mus musculus. Put plainly: Half life in C3H/HeN mouse at 0.625 mg/kg, iv. It is filed as ADME, organism-based. Further details: dose 0.625 mg/kg, route intravenous. The conditions noted are these: in vivo.
Series [14] relates to Escherichia coli. Put plainly: Antimicrobial activity against Escherichia coli UTI89 infected in C3H/HeN mouse urinary tract infection model assessed as bacterial load reduction in bladder at 1.25 mg/kg, po administered 40 mins prior to infection measured after 3 hrs (reference value: 6.6 log10 CFU). Type of series: functional.
Series [15] deals with Escherichia coli. Put plainly: Inhibition of adhesion of Escherichia coli UTI89 clinical isolate to human 5637 cells assessed as MAC90 after 10 mins by flow cytometry. Type of series: functional.
Series [16] is described as follows: AUC (0 to infinity) in C3H/HeN mouse at 0.625 mg/kg, iv. It is filed as ADME, organism-based. Also on record: time infinity, dose 0.625 mg/kg, route intravenous. To be noted: plasma.
Series [17] is described as follows: Cmax in urine of C3H/HeN mouse at 0.625 mg/kg, iv. It is filed as ADME, organism-based. Also on record: dose 0.625 mg/kg, route intravenous.
In series [18] the test system is Escherichia coli. Put plainly: Antimicrobial activity against Escherichia coli UTI89 infected in C3H/HeN mouse urinary tract infection model assessed as bacterial load reduction in kidney at 10 mg/kg, po formulated with 5% DMSO in PBS containing 1% Tween 80 administered 40 mins prior to infection measured after 3 hrs relative to control. It is filed as functional.

The subject of series [19] is Escherichia coli. Put plainly: Antimicrobial activity against Escherichia coli UTI89 infected in C3H/HeN mouse urinary tract infection model assessed as bacterial load reduction in bladder at 10 mg/kg, po formulated with 5% DMSO in PBS containing 1% Tween 80 administered 40 mins prior to infection measured after 3 hrs relative to control. Type of series: functional.

A short description of series [20]: Kinetic solubility of the compound at 0.1 to 0.5 mM at pH 3 to 7.4 after 15 hrs by UV/Vis spectrophotometry. Type of series: physicochemical. The conditions noted are these: buffer, read-out: Kinetic_solubility.
Series [21] in a line: Binding affinity to Escherichia coli recombinant 6-His-tagged FimH CRD expressed in Escherichia coli HM125 by isothermal titration calorimetry.
The nature of series [22]: Binding affinity to Escherichia coli recombinant 6-His-tagged FimH CRD expressed in Escherichia coli HM125 after 24 hrs by competitive fluorescence polarization assay. In short, it runs like this:
as §1

Series [23] in a line: Lipophilicity, log P of the compound. It is filed as physicochemical. To be noted: octanol/water.
Series [24] deals with Mus musculus. Put plainly: Half life in C3H/HeN mouse at 50 mg/kg, iv. To be noted: in vivo. It is filed as ADME, organism-based. Further details: dose 50 mg/kg, route intravenous.
A short description of series [25]: Cmax in urine of C3H/HeN mouse at 50 mg/kg, iv. Type of series: ADME, organism-based. Also on record: dose 50 mg/kg, route intravenous.
Series [26] relates to Mus musculus. Put plainly: Volume of distribution in C3H/HeN mouse at 50 mg/kg, iv. It is filed as ADME, organism-based. Also on record: dose 50 mg/kg, route intravenous. The conditions noted are these: in vivo.
Series [27] can be described thus: AUC (0 to infinity) in C3H/HeN mouse at 50 mg/kg, iv. The conditions noted are these: plasma. Also on record: time infinity, dose 50 mg/kg, route intravenous. It is filed as ADME, organism-based.
Series [28] concerns Mus musculus. In words: Total clearance in C3H/HeN mouse at 50 mg/kg, iv. Type of series: ADME, organism-based. Also on record: dose 50 mg/kg, route intravenous. The conditions noted are these: in vivo.
A short description of series [29]: Initial plasma concentration in C3H/HeN mouse at 50 mg/kg, iv. Also on record: dose 50 mg/kg, route intravenous. Type of series: ADME, organism-based.
Series [30] is described as follows: Dissociation constant, pKa of the compound by NMR spectroscopy. It is filed as physicochemical.
Series [31] can be described thus: physchem. To be noted: buffer, pH 3.

`CNC(=O)c1ccc(-c2ccc(O[C@H]3O[C@H](CO)[C@@H](O)[C@H](O)[C@@H]3O)cc2)cc1` came in with a logD at 2 h, 1 µM in “physchem [1]” of 0.8. The Kd came out at 2.9 nM in series [2] and 4.3 nM in series [6]. Moreover, the Papp A→B in [3] was 1.1 ×10⁻⁶ cm/s. In the series “physchem [4]”, this compound showed a solubility kinetic at 15 h, 500 µM of 122 µg/mL (≈ 313 µM). In addition, in [5], the Papp B→A worked out at 0.87 ×10⁻⁶ cm/s.

`N#Cc1ccc(-c2ccc(O[C@H]3O[C@H](CO)[C@@H](O)[C@H](O)[C@@H]3O)c(Cl)c2)cc1` registered a C0 in [7] of 0.36 µg/mL. In the series on Mus musculus [8], the Vz is 52.8 mL. Further, the fraction unbound in [9] is 0.11. For the same compound, the logD at 2 h, 1 µM in “physchem [1]” came out at 2.1. The Kd is less than 1 nM in [2] and 1.3 nM in series [6]. The apical-to-basolateral permeability (Papp A→B) in series [3] was found to be 2.2 ×10⁻⁶ cm/s. The compound also had a solubility kinetic at 15 h, 500 µM in the series “physchem [4]” of 192 µg/mL (≈ 490 µM). Also, the half-life at 10 min, 2 µM in [10] (liver microsomes) is more than 1 h. Moreover, the clearance in [11] is 3.63 mL/min. In addition, the Papp B→A in series [5] turned out to be 22.1 ×10⁻⁶ cm/s. The log10cfu turned out to be 1.07 in the series on Escherichia coli [12], 1.78 in the series with Escherichia coli [14], 1.04 in the series with Escherichia coli [18] and 2.68 in the series with Escherichia coli [19]. The t1/2 in the series with Mus musculus [13] came to 0.17 h. In addition, the Activity in the series with Escherichia coli [15] is 0.094 µg/mL. In [16], the AUC(0-inf) stood at 70 ng·h/mL. In [17], this compound came in with a Cmax of 10 µg/mL.

In the case of `CCCCCCCO[C@H]1O[C@H](CO)[C@@H](O)[C@H](O)[C@@H]1O`, in series [20], the solubility kinetic at 15 h was more than 3000 µg/mL. The Kd in series [2] was determined as 28.3 nM; in series [21], 28.9 nM. In addition, the Papp A→B in series [3] is 7 ×10⁻⁶ cm/s. The compound further showed a half-life at 10 min, 2 µM in series [10] (microsomes) of 0.217 h. Moreover, in series [5], the Papp B→A was 9.4 ×10⁻⁶ cm/s.

On to `O=C(NCCOCCOCCNC(=S)Nc1ccc2c(c1)C(=O)OC21c2ccc(O)cc2Oc2cc(O)ccc21)c1ccc(-c2ccc(O[C@H]3O[C@H](CO)[C@@H](O)[C@H](O)[C@@H]3O)c(Cl)c2)cc1`, for which the Kd in series [22] amounted to 9.9 nM.

With `OC[C@H]1O[C@H](Oc2ccc(-c3ccccc3)cc2)[C@@H](O)[C@@H](O)[C@@H]1O`, the fraction unbound in series [9] is 0.07. Moreover, in “physchem [1]”, the logD at 2 h, 1 µM is 2.1. Further, the figures for the Kd in series [2] and in series [21] were 15.1 nM and 17.7 nM, respectively. Also, in series [3], the Papp A→B is 10 ×10⁻⁶ cm/s. Besides, the solubility kinetic at 15 h, 500 µM in the series “physchem [4]” was found to be 21 µg/mL (≈ 63.2 µM). Besides, in series [5], the Papp B→A was 19 ×10⁻⁶ cm/s. The compound further returned a logP in [23] of 2.1.

Consider `CS(=O)(=O)c1ccc(-c2ccc(O[C@H]3O[C@H](CO)[C@@H](O)[C@H](O)[C@@H]3O)cc2)cc1`, for which, in [9], the fraction unbound was 0.01. The compound further had a logD at 2 h, 1 µM in “physchem [1]” of 0.4. The Kd in [2] was 1.7 nM; in [6] it was 3 nM. Besides, the Papp A→B in series [3] worked out at 0.36 ×10⁻⁶ cm/s. In “physchem [4]”, this compound had a solubility kinetic at 15 h, 500 µM of 246 µg/mL (≈ 599 µM). In series [10] (liver microsomes), this compound registered a half-life at 10 min, 2 µM of more than 1 h. The apparent permeability from basolateral to apical (Papp B→A) in series [5] stood at 1.76 ×10⁻⁶ cm/s.

`CNS(=O)(=O)c1ccc(-c2ccc(O[C@H]3O[C@H](CO)[C@@H](O)[C@H](O)[C@@H]3O)cc2)cc1` yielded a t1/2 with Mus musculus [24] of 1.9 h. Besides, the highest level in series [25] (Cmax) was 387 µg/mL. The fraction unbound in series [9] was less than 0.01. Also, in the series with Mus musculus [26], the volume of distribution (Vz) was 19.5 mL. In addition, the Kd in series [2] stood at 2.7 nM; in series [6] it was 3.5 nM. The compound further registered an area under the curve AUC(0-inf) in [27] of 175000 ng·h/mL. This compound also returned a half-life at 10 min, 2 µM in [10] (liver microsomes) of more than 1 h. Also, the CL in the series with Mus musculus [28] was determined as 7.1 mL/h. This compound registered a C0 in [29] of 152 µg/mL.

In turn, `N#CNC(=O)c1ccc(-c2ccc(O[C@H]3O[C@H](CO)[C@@H](O)[C@H](O)[C@@H]3O)cc2)cc1` showed a pKa in series [30] of 2.5. For the same compound, in “physchem [1]”, the log distribution coefficient (logD) at 2 h, 1 µM is -1.1. The dissociation constant (Kd) in [2] amounted to 8.4 nM. In [3], the Papp A→B worked out at 0.22 ×10⁻⁶ cm/s. The solubility kinetic at 15 h, 500 µM in “physchem [4]” and in the series “physchem [31]” was more than 150 µg/mL in each case. For the same compound, the Papp B→A in series [5] amounted to 0.29 ×10⁻⁶ cm/s.
